Experimental data taken from ChEMBL document CHEMBL1123067, “Evaluation of the brain-specific delivery of radioiodinated (iodophenyl)alkyl-substituted amines coupled to a dihydropyridine carrier” (J Med Chem, 1985).
Values belong to the molecule of their own block, whether it stands above or below them.

Columns and labels:
Format in all cases: ADME, organism-based
[1] = test system: Rattus norvegicus; assay: Distribution of radioactivity in brain tissues of Sprague-Dawley rats after 30 min injecton by intravenously; 0.03-0.06; conditions: in vivo, iv, 0.5 h
[2] = test system: Rattus norvegicus; assay: Distribution of radioactivity in blood tissues of Sprague-Dawley rats after 60 min injecton by intravenously; 0.58-0.77; conditions: in vivo, iv, 1 h
[3] = test system: Rattus norvegicus; assay: Distribution of radioactivity in heart tissues of Sprague-Dawley rats after 5 min injecton by intravenously; 0.79-0.85; conditions: in vivo, iv
Procedure, shortened: (§1)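 Female Sprague-Dawley rats, 10–12 weeks old (170–200 g), fed ad libitum, under ether anaesthesia. Each received 15.1 μCi of the ¹²⁵I-labelled pyridinium conjugate or 10.6 μCi of the dihydropyridine conjugate by lateral tail vein. Dose was in 20% Me2SO/saline with vitamin E (~5 mg/mL), 0.22-μm filtered. Five rats per time point. Tissue activity was read against injected-solution standards as % injected dose/g.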

[4] = test system: Rattus norvegicus; assay: Distribution of radioactivity in heart tissues of Sprague-Dawley rats after 60 min injecton by intravenously; 0.58-0.75; conditions: in vivo, iv, 1 h; procedure, shortened: as §1
[5] = test system: Rattus norvegicus; assay: Distribution of radioactivity in liver tissues of Sprague-Dawley rats after 5 min injecton by intravenously; 1.03-1.31; conditions: in vivo, iv; procedure, shortened: as §1
[6] = test system: Rattus norvegicus; assay: Distribution of radioactivity in heart tissues of Sprague-Dawley rats after 15 min injecton by intravenously; 0.68-0.84; conditions: in vivo, iv, 0.25 h
[7] = test system: Rattus norvegicus; assay: Distribution of radioactivity in heart tissues of Sprague-Dawley rats after 30 min injecton by intravenously; 0.58-0.82; conditions: in vivo, iv, 0.5 h; procedure, shortened: as §1
[8] = test system: Rattus norvegicus; assay: Distribution of radioactivity in brain tissues of Sprague-Dawley rats after 15 min injecton by intravenously; 0.03-0.06; conditions: in vivo, iv, 0.25 h
[9] = test system: Rattus norvegicus; assay: Distribution of radioactivity in brain tissues of Sprague-Dawley rats after 60 min injecton by intravenously; 0.03-0.06; conditions: in vivo, iv, 1 h
[10] = test system: Rattus norvegicus; assay: Distribution of radioactivity in lung tissues of Sprague-Dawley rats after 15 min injecton by intravenously; 0.58-0.86; conditions: in vivo, iv, 0.25 h
Procedure, shortened: (§2)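 Female Sprague-Dawley rats, 10–12 weeks, 170–200 g, fed ad libitum, five per time point. Agent dissolved in minimal Me2SO, diluted with saline to 20% Me2SO, with vitamin E (~5 mg/mL) added, 0.22-µm filtered. 15.1 or 10.6 µCi (per agent) injected into lateral tail vein under ether. Lungs taken; % injected dose/g against injected-solution standards; mean (range).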

[11] = test system: Rattus norvegicus; assay: Distribution of radioactivity in blood tissues of Sprague-Dawley rats after 30 min injecton by intravenously; 0.65-0.83; conditions: in vivo, iv, 0.5 h
[12] = test system: Rattus norvegicus; assay: Distribution of radioactivity in liver tissues of Sprague-Dawley rats after 15 min injecton by intravenously; 0.81-1.18; conditions: in vivo, iv, 0.25 h; procedure, shortened: as §1
[13] = test system: Rattus norvegicus; assay: Distribution of radioactivity in liver tissues of Sprague-Dawley rats after 30 min injecton by intravenously; 0.54-0.89; conditions: in vivo, iv, 0.5 h; procedure, shortened: as §1
[14] = test system: Rattus norvegicus; assay: Distribution of radioactivity in kidney tissues of Sprague-Dawley rats after 15 min injecton by intravenously; 0.62-0.92; conditions: in vivo, iv, 0.25 h; procedure, shortened: as §1
[15] = test system: Rattus norvegicus; assay: Distribution of radioactivity in brain tissues of Sprague-Dawley rats after 5 min injecton by intravenously; 0.05-0.07; conditions: in vivo, iv
[16] = test system: Rattus norvegicus; assay: Distribution of radioactivity in lung tissues of Sprague-Dawley rats after 5 min injecton by intravenously; 0.76-0.91; conditions: in vivo, iv; procedure, shortened: as §2
[17] = test system: Rattus norvegicus; assay: Distribution of radioactivity in kidney tissues of Sprague-Dawley rats after 5 min injecton by intravenously; 1.73-2.64; conditions: in vivo, iv; procedure, shortened: as §1
[18] = test system: Rattus norvegicus; assay: Distribution of radioactivity in blood tissues of Sprague-Dawley rats after 5 min injecton by intravenously; 1.0-1.24; conditions: in vivo, iv
[19] = test system: Rattus norvegicus; assay: Distribution of radioactivity in liver tissues of Sprague-Dawley rats after 60 min injecton by intravenously; 0.38-0.57; conditions: in vivo, iv, 1 h; procedure, shortened: as §1
[20] = test system: Rattus norvegicus; assay: Distribution of radioactivity in kidney tissues of Sprague-Dawley rats after 30 min injecton by intravenously; 0.58-0.73; conditions: in vivo, iv, 0.5 h; procedure, shortened: as §1
[21] = test system: Rattus norvegicus; assay: Distribution of radioactivity in lung tissues of Sprague-Dawley rats after 60 min injecton by intravenously; 0.5-0.65; conditions: in vivo, iv, 1 h; procedure, shortened: as §2
[22] = test system: Rattus norvegicus; assay: Distribution of radioactivity in kidney tissues of Sprague-Dawley rats after 60 min injecton by intravenously; 0.49-0.57; conditions: in vivo, iv, 1 h; procedure, shortened: as §1
[23] = test system: Rattus norvegicus; assay: Distribution of radioactivity in lung tissues of Sprague-Dawley rats after 30 min injecton by intravenously; 0.54-0.7; conditions: in vivo, iv, 0.5 h; procedure, shortened: as §2
[24] = test system: Rattus norvegicus; assay: Distribution of radioactivity in blood tissues of Sprague-Dawley rats after 15 min injecton by intravenously; 0.72-1.03; conditions: in vivo, iv, 0.25 h
[25] = Brain to blood ratio in Sprague-Dawley rats after 30 min injection by intravenously; conditions: rat, brain and blood, iv
Procedure, shortened: (§3)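 Female Sprague-Dawley rats, 10–12 weeks old (170–200 g), fed ad libitum. The ¹²⁵I-labelled agent was dissolved in minimal Me2SO, diluted with saline to a final 20% Me2SO, filtered (0.22 μm), and injected into a lateral tail vein under ether anaesthesia. Tissues were counted against samples of the injected solution and expressed as % injected dose/g (mean, range). Brain/blood ratio is from the means.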

[26] = test system: Rattus norvegicus; assay: Distribution of radioactivity in liver tissues of Sprague-Dawley rats after 60 min injection by intravenously; value ranges from 0.47-1.17; conditions: in vivo, iv, 1 h; procedure, shortened: as §1
[27] = test system: Rattus norvegicus; assay: Distribution of radioactivity in brain tissues of Sprague-Dawley rats after 5 min injection by intravenously; value ranges from 0.97-2.17; conditions: in vivo, iv
[28] = test system: Rattus norvegicus; assay: Distribution of radioactivity in heart tissues of Sprague-Dawley rats after 15 min injection by intravenously; value ranges from 2.24-2.58; conditions: in vivo, iv, 0.25 h
[29] = test system: Rattus norvegicus; assay: Distribution of radioactivity in kidney tissues of Sprague-Dawley rats after 5 min injection by intravenously; value ranges from 1.64-3.43; conditions: in vivo, iv; procedure, shortened: as §1
[30] = test system: Rattus norvegicus; assay: Distribution of radioactivity in kidney tissues of Sprague-Dawley rats after 30 min injection by intravenously; value ranges from 1.14-1.4; conditions: in vivo, iv, 0.5 h; procedure, shortened: as §1
[31] = Brain to blood ratio in Sprague-Dawley rats after 15 min injection by intravenously; conditions: rat, brain and blood, iv; procedure, shortened: as §3
[32] = test system: Rattus norvegicus; assay: Distribution of radioactivity in lung tissues of Sprague-Dawley rats after 30 min injection by intravenously; value ranges from 2.26-2.89; conditions: in vivo, iv, 0.5 h; procedure, shortened: as §2
[33] = Brain to blood ratio in Sprague-Dawley rats after 60 min injection by intravenously; conditions: rat, brain and blood, iv; procedure, shortened: as §3
[34] = test system: Rattus norvegicus; assay: Distribution of radioactivity in brain tissues of Sprague-Dawley rats after 30 min injection by intravenously; value ranges from 0.81-1.26; conditions: in vivo, iv, 0.5 h
[35] = test system: Rattus norvegicus; assay: Distribution of radioactivity in lung tissues of Sprague-Dawley rats after 15 min injection by intravenously; value ranges from 3.10-3.77; conditions: in vivo, iv, 0.25 h; procedure, shortened: as §2
[36] = test system: Rattus norvegicus; assay: Distribution of radioactivity in blood tissues of Sprague-Dawley rats after 30 min injection by intravenously; value ranges from 0.35-0.4; conditions: in vivo, iv, 0.5 h
[37] = test system: Rattus norvegicus; assay: Distribution of radioactivity in lung tissues of Sprague-Dawley rats after 60 min injection by intravenously; value ranges from 2.11-3.79; conditions: in vivo, iv, 1 h; procedure, shortened: as §2
[38] = test system: Rattus norvegicus; assay: Distribution of radioactivity in kidney tissues of Sprague-Dawley rats after 60 min injection by intravenously; value ranges from 0.89-1.19; conditions: in vivo, iv, 1 h; procedure, shortened: as §1
[39] = test system: Rattus norvegicus; assay: Distribution of radioactivity in liver tissues of Sprague-Dawley rats after 5 min injection by intravenously; value ranges from 1.06-2.71; conditions: in vivo, iv; procedure, shortened: as §1
[40] = test system: Rattus norvegicus; assay: Distribution of radioactivity in heart tissues of Sprague-Dawley rats after 60 min injection by intravenously; value ranges from 1.68-2.23; conditions: in vivo, iv, 1 h; procedure, shortened: as §1
[41] = test system: Rattus norvegicus; assay: Distribution of radioactivity in lung tissues of Sprague-Dawley rats after 5 min injection by intravenously; value ranges from 3.62-7.08; conditions: in vivo, iv; procedure, shortened: as §2
[42] = Brain to blood ratio in Sprague-Dawley rats after 5 min injection by intravenously; conditions: rat, brain and blood, iv; procedure, shortened: as §3
[43] = test system: Rattus norvegicus; assay: Distribution of radioactivity in kidney tissues of Sprague-Dawley rats after 15 min injection by intravenously; value ranges from 1.42-1.82; conditions: in vivo, iv, 0.25 h; procedure, shortened: as §1
[44] = test system: Rattus norvegicus; assay: Distribution of radioactivity in blood tissues of Sprague-Dawley rats after 60 min injection by intravenously; value ranges from 0.28-0.37; conditions: in vivo, iv, 1 h
[45] = test system: Rattus norvegicus; assay: Distribution of radioactivity in liver tissues of Sprague-Dawley rats after 30 min injection by intravenously; value ranges from 1.06-1.29; conditions: in vivo, iv, 0.5 h; procedure, shortened: as §1
[46] = test system: Rattus norvegicus; assay: Distribution of radioactivity in blood tissues of Sprague-Dawley rats after 5 min injection by intravenously; value ranges from 0.28-0.46; conditions: in vivo, iv
[47] = test system: Rattus norvegicus; assay: Distribution of radioactivity in heart tissues of Sprague-Dawley rats after 5 min injection by intravenously; value ranges from 2.36-3.96; conditions: in vivo, iv; procedure, shortened: as §1
[48] = test system: Rattus norvegicus; assay: Distribution of radioactivity in brain tissues of Sprague-Dawley rats after 60 min injection by intravenously; value ranges from 0.76-1.42; conditions: in vivo, iv, 1 h
[49] = test system: Rattus norvegicus; assay: Distribution of radioactivity in heart tissues of Sprague-Dawley rats after 30 min injection by intravenously; value ranges from 1.96-2.46; conditions: in vivo, iv, 0.5 h
[50] = test system: Rattus norvegicus; assay: Distribution of radioactivity in liver tissues of Sprague-Dawley rats after 15 min injection by intravenously; value ranges from 1.23-1.78; conditions: in vivo, iv, 0.25 h; procedure, shortened: as §1
[51] = test system: Rattus norvegicus; assay: Distribution of radioactivity in blood tissues of Sprague-Dawley rats after 15 min injection by intravenously; value ranges from 0.31-0.4; conditions: in vivo, iv, 0.25 h
[52] = test system: Rattus norvegicus; assay: Distribution of radioactivity in brain tissues of Sprague-Dawley rats after 15 min injection by intravenously; value ranges from 1.05-1.25; conditions: in vivo, iv, 0.25 h

Distribution [1]: 0.04% | Distribution [2]: 0.67% | Distribution [3]: 0.83% | Distribution [4]: 0.67% | Distribution [5]: 1.18% | Distribution [6]: 0.76% | Distribution [7]: 0.68% | Distribution [8]: 0.05% | Distribution [9]: 0.04% | Distribution [10]: 0.72% | Distribution [11]: 0.75% | Distribution [12]: 1.04% | Distribution [13]: 0.71% | Distribution [14]: 0.74% | Distribution [15]: 0.06% | Distribution [16]: 0.84% | Distribution [17]: 2.1% | Distribution [18]: 1.11% | Distribution [19]: 0.49% | Distribution [20]: 0.65% | Distribution [21]: 0.57% | Distribution [22]: 0.53% | Distribution [23]: 0.62% | Distribution [24]: 0.87%
Structure (SMILES): C[n+]1cccc(C(=O)Nc2ccc([125I])cc2)c1.[I-]

Kp at 0.5 h [25]: 2.66 | Distribution [26]: 0.82% | Distribution [27]: 1.14% | Distribution [28]: 2.43% | Distribution [29]: 2.36% | Distribution [30]: 1.23% | Kp at 0.25 h [31]: 3.29 | Distribution [32]: 2.43% | Kp at 1 h [33]: 3.6 | Distribution [34]: 1.01% | Distribution [35]: 3.3% | Distribution [36]: 0.38% | Distribution [37]: 2.77% | Distribution [38]: 1.07% | Distribution [39]: 1.65% | Distribution [40]: 1.88% | Distribution [41]: 4.61% | Kp at 5 min [42]: 3.87 | Distribution [43]: 1.56% | Distribution [44]: 0.31% | Distribution [45]: 1.18% | Distribution [46]: 0.37% | Distribution [47]: 2.86% | Distribution [48]: 1.12% | Distribution [49]: 2.18% | Distribution [50]: 1.56% | Distribution [51]: 0.35% | Distribution [52]: 1.16%
Structure (SMILES): CN1C=CCC(C(=O)Nc2ccc([125I])cc2)=C1
